# Experimental data taken from ChEMBL document CHEMBL4765453, “Phenanthrolinic analogs of quinolones show antibacterial activity against M. tuberculosis” (Eur J Med Chem, 2020).
# Tested on: Mycobacterium tuberculosis
# Assay: Antibacterial activity against Mycobacterium bovis BCG measured after 7 days by resazurin microtiter assay
# Type: functional
# Details: variant bovis BCG, 168 h, time 7 day
# Outline: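 Resazurin microtiter assay with two-fold drug dilutions in complete 7H9 broth. Exponential-phase cells are diluted to a final OD600 of 0.005 in 7H9 without Tween. Incubation is 7 days at 37°C, then 0.01% resazurin is added and plates are held 24 h more. MIC is the lowest concentration preventing the blue-to-pink change. Each MIC is determined three times in duplicate experiments.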
row,Compound,MIC90 [µM]
1,Cn1cc(C(=O)O)c(=O)c2cc([N+](=O)[O-])c3cccnc3c21,1.4
2,CCOC(=O)c1cn(C)c2c(cc([N+](=O)[O-])c3cccnc32)c1=O,2.35
3,CCn1cc(C(=O)O)c(=O)c2cc([N+](=O)[O-])c3cccnc3c21,2.67
4,CCOC(=O)c1cn(CC)c2c(cc([N+](=O)[O-])c3cccnc32)c1=O,2.5
5,NCC[C@H](O)C(=O)N[C@@H]1C[C@H](N)[C@@H](O[C@H]2O[C@H](CN)[C@@H](O)[C@H](O)[C@H]2O)[C@H](O)[C@H]1O[C@H]1O[C@H](CO)[C@@H](O)[C@H](N)[C@H]1O [AMIKACIN],0.46
6,CC1COc2c(N3CCN(C)CC3)c(F)cc3c(=O)c(C(=O)O)cn1c23 (stereo unspecified) [OFLOXACIN],1.73
